Rows were chosen to be rich in hits. Some 2.5% of all compounds tested hit in one or more screens of this group.
TDP2 inh: human TDP2 enzyme inhibitors, primary screen, biochemical, epi absorbance, recombinant enzyme | Tyrosyl-DNA phosphodiesterase 2 (Homo sapiens), O95551 | T5PNP hydrolysis, p-nitrophenol absorbance 415 nm | inhibition, % at 12.8 µM | 0.34% of 370,000 active | AID 720702, 2013;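 active means inhibition above the mean of all tested compounds plus 3 SD, set per campaign, cut at about 25% in these data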;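 further: 0% = DMSO with enzyme and 100% = buffer with substrate but no TDP2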
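System: recombinant human TDP2 / Amount: 120 nM TDP2 per well / Also added: 5 mM T5PNP chromogenic substrate / Doses: 12.8 µM single point, 1% DMSO / Incubation: 2 h at 37 °C / Detection: p-Nitrophenol epi absorbance / Evaluation: % inhibition relative to enzyme-containing and enzyme-free wells / Repeats: singlicate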
Fh CTSL1 inh: Fasciola hepatica cathepsin L1 inhibitors, primary screen, counter-screen for PFM18AAP inhibitor project, biochemical, QFRET, fluorogenic peptide substrate. inhibition, % at 5.96 µM. 0.49% of 300,000 active. recombinant F. hepatica cathepsin L1, Z-Leu-Arg-MCA fluorescence. AID 1906, 2009;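 active means inhibition above the mean of all tested compounds plus 3 SD, set per screening campaign, cut at about 17% in these data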;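 further: 0% = plate median of test compound wells and 100% = 1 µM Z-Phe-Ala-diazomethylketone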
PRMT1 inh: PRMT1 methyltransferase inhibitors, primary screen, biochemical, fluorescence polarization; Protein arginine N-methyltransferase 1 (Homo sapiens), Q99873; recombinant PRMT1, activity-based probe fluorescence polarization; inhibition, % at 2.79 µM; 1.3% of 370,000 active; AID 652257, 2013;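 active means inhibition above about 21% made by adding two undisclosed values, limit read from the data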
Target sequence (Q99873 whole entry, looked up): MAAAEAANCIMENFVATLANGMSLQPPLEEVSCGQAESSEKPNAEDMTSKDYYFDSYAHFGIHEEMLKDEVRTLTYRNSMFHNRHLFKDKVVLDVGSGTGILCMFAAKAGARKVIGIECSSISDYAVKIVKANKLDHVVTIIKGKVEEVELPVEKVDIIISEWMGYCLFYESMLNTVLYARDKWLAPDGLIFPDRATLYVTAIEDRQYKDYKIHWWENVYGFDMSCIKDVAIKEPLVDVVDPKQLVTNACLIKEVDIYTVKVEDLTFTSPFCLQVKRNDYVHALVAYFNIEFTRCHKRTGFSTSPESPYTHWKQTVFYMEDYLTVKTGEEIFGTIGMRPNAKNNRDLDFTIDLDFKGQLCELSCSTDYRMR
PAD4 FP inh: human PAD4 inhibitors, primary screen, biochemical, fluorescence polarization, 1536-well format. recombinant PAD4, RCA probe fluorescence polarization. inhibition, % at 6.36 µM. 0.41% of 330,000 active;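 active means percent inhibition above a cutoff equal to the mean of all tested compounds plus 3 SD, cut at about 15% in these data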;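 further: 0% = PAD4 with RCA probe and DMSO and 100% = probe without PAD4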
GSTO1 inh: inhibitors of recombinant GSTO1, primary screen, counter-screen for RBBP9 inhibitor project, biochemical, fluorescence polarization. Glutathione S-transferase omega-1 (Homo sapiens), P78417. activity-based probe fluorescence polarization. inhibition, % at 5.96 µM. 1.1% of 300,000 active;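 active means inhibition above the campaign mean inhibition plus 3 SD, cut at about 35% in these data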;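 further: 0% = GSTO1-1 with DMSO and 100% = wells lacking GSTO1-1 enzyme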
Target sequence (P78417 whole entry, looked up): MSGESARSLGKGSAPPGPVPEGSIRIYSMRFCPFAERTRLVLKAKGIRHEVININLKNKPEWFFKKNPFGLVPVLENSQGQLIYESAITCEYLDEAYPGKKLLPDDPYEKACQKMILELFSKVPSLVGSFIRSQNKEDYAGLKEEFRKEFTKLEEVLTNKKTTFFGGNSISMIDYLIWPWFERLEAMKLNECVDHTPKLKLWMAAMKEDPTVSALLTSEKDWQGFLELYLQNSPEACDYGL
An asterisk follows results filed as active; . = not tested or not shown.

SMILES | TDP2 inh | Fh CTSL1 inh | PRMT1 inh | PAD4 FP inh | GSTO1 inh
Nc1cccc2[nH]c(C(F)(F)F)nc12 | 32* | -1 | 7 | -13 | 4
CCOc1ccc(S(=O)(=O)N(C(=O)c2ccco2)c2cc3sc(=O)oc3c3ccccc23)cc1 | 1 | -3 | 93* | 12 | 37*
NS(=O)(=O)c1ccc(N=Nc2c[nH]c(=O)c(O)c2)cc1 | 23 | -1 | 27* | 3 | 64*
C=CCn1c(SCC(=O)c2ccc(Br)cc2)nnc1C(CC(C)C)NC(=O)c1cccs1 (stereo unspecified) | 6 | 2 | -1 | 1 | 36*
Cc1cccc(Cn2ncc(Cl)c(Cl)c2=O)c1 | 5 | 2 | 5 | 0 | 30
NC(=S)N/N=C1/CCSc2ccc3ccccc3c21 | -10 | 25* | 8 | -5 | 3
O=C(O)c1cccc(-n2cccc2/C=C2/NC(=O)N(c3ccc(Cl)cc3)C2=O)c1 | -2 | . | 32* | . | .
CCN(CC)S(=O)(=O)c1cccc(-c2n[nH]c(=S)n2C(C)COC)c1 (stereo unspecified) | -7 | 0 | 3 | 2 | 2
CN(C(=O)CCc1nc(-c2ccccc2F)no1)c1ccccc1 | -21 | 37* | -3 | 2 | 2
O=C1Nc2ccccc2C(O)(C(=O)NCc2ccco2)N1c1ccc(Cl)c(Cl)c1 (stereo unspecified) | . | 66* | . | 1 | -2
Cc1cccc(/C=C/C(=O)c2cc(Br)ccc(=O)c2O)c1 | -6 | -2 | 37* | 1 | 35*
CC1=CC(C)(C)N(C(=O)CN2C(=O)c3ccccc3C2=O)c2ccccc21 | -6 | -3 | -1 | -5 | -3
CCCCc1cc(=O)oc2cc(OCC(=O)N3CCC(C(=O)O)(c4ccccc4)CC3)ccc12 | -1 | 20* | 0 | -5 | -11
NC(=S)N/N=C/c1coc2c(ccc3ccccc32)c1=O | -2 | 1 | -2 | -7 | 13
Cc1ccc(CNC(=O)CSc2nc3ccsc3c(=O)n2Cc2ccccn2)cc1 | -2 | 2 | 13 | -1 | -8
C=CCN1C(=O)[C@H](CC(=O)N2CCN(C(=O)c3ccco3)CC2)[C@@]2(C(=O)OCC)CCCC=C12 | -10 | . | -1 | . | .
Cc1ccc2nc3cc([N+](=O)[O-])cc([N+](=O)[O-])c3cc2c1 | -25 | . | 2 | . | .
COC(=O)[C@]1(CNC(=O)NCCc2ccc(OC)c(OC)c2)CC(=O)N(C)[C@@H]1c1ccccc1 | -2 | . | -1 | . | .
O=C1/C(=C\c2ccco2)SC(=S)N1C1CCCCC1 | . | 3 | . | -9 | -3
CCOC(=O)N1CCN(C(=O)C[C@H]2C[C@@]3(C(=O)OC)C(=C[C@H](C(C)C)O[C@@H]3C3CC3)N(Cc3cccc4ccccc34)C2=O)CC1 | 1 | . | 4 | . | .
CN[C@H]1C[C@H]2c3[nH]c4c(-c5ccc6c(c5)OCO6)cccc4c3CCN2C[C@H]1[C@H](C)O | -4 | . | 1 | . | .
CCn1cc(C(=O)N[C@H](C(=O)NC(C)(C)CO)C(C)C)c(=O)c2cc3c(cc21)OCO3 | 25* | -5 | -4 | -2 | 1
C[C@H](O)[C@@H]1CN2CCc3c([nH]c4cccc(-c5ccccc5)c34)[C@@H]2C[C@@H]1N(C)C(=O)Nc1ccccc1 | -3 | . | 2 | . | .
CCc1nnc(NC(=O)CSc2nc3c(c(=O)n2CC)SC(C)C3)s1 (stereo unspecified) | 12 | 1 | 0 | -3 | 35*
O=C(CCSCCC(=O)NCc1ccco1)NCc1ccco1 | 7 | 1 | 24* | -3 | 6
SMILES | TDP2 inh | Fh CTSL1 inh | PRMT1 inh | PAD4 FP inh | GSTO1 inh
Cc1nc2sc(C(c3ccco3)N3CCC(C)CC3)c(O)n2n1 (stereo unspecified) | -9 | -1 | 22* | 4 | 8
Cc1cc(C)nc(Nc2ccc(N3CCCC3)cc2)n1 | -5 | 17* | 4 | 5 | 24
Fc1ccc(-c2nc3c4ccccc4ccn3c2Cc2cccc(F)c2)cc1 | -1 | . | -1 | . | .
Cc1ccc2c(c1)C1C=CCC1C(C(=O)O)N2 (stereo unspecified) | . | -2 | . | 7 | 54*
CCOC(=O)N1CCN(C(=O)C[C@H]2C[C@@]3(C(=O)OC)C(=C[C@H](C(C)(C)C)O[C@@H]3C)N(Cc3ccco3)C2=O)CC1 | 0 | . | -2 | . | .
CCCCCCCCN1CCS(=O)(=O)N(Cc2ccc(OC)cc2)C(C(=O)OC)C1 (stereo unspecified) | -3 | . | 1 | . | .
O=S1(=O)Nc2c(ccc3cccnc23)-c2ccccc21 | . | -2 | . | -1 | 55*
COc1ccccc1CNC(=O)CCS(=O)(=O)c1ccc(Cl)cc1 | -5 | 29* | 2 | 0 | 1
Cc1cc(C(=O)C(C)Cl)c(C)n1Cc1ccco1 (stereo unspecified) | 8 | 2 | 2 | -7 | 81*
COc1cc(-c2nnc(SCC(=O)N3C(C)CCCC3C)o2)cc(OC)c1OC (stereo unspecified) | 7 | . | -5 | . | .
CC(C)OCCCNC(=S)NNC(=O)C(c1ccccc1)c1ccccc1 | 1 | -2 | 4 | -2 | -12
COC(=O)CCC(=O)OC1(C)C(=O)C2=CN(c3ccc(OC)cc3)C(c3ccc(OC)cc3)=CC2=C(Br)C1=O (stereo unspecified) | . | -6 | . | -28 | 36*
O=C1NCCN1CCNc1nc(NCc2ccccc2)nc2ccsc12 | -6 | . | 7 | . | .
CCN(CC)C(=O)CC[C@@H]1CC[C@]2(CCCN(C(=O)c3cccnc3)C2)O1 | 6 | . | -4 | . | .
COC(=O)CCC(=O)OC1(C)C(=O)C=C2C=C(C3CC3)N(c3ccc(CO)cc3)C=C2C1=O (stereo unspecified) | . | -6 | . | -5 | 21
CC(C)(C)c1ccc(S(=O)(=O)N2CCC(c3cn4ccccc4n3)CC2)cc1 | -12 | . | -1 | . | .
O=C(NCCCN1CCOCC1)c1coc2ccccc2c1=O | 3 | -2 | -1 | 0 | 35*
CC(C)C[C@H](N)c1nnc(SCC(=O)Nc2ccc(Br)cc2)o1 | 6 | 91* | 8 | 6 | 2
Cc1ccccc1CNC(=O)C1C2C=CC3(CN(Cc4ccccc4)C(=O)C13)O2 (stereo unspecified) | 3 | . | 4 | . | .
O=C(Cn1ncc2c(=O)oc3ccccc3c21)N(Cc1ccco1)C1CCCCC1 | 3 | 44* | -3 | -1 | -1
CN(C)S(=O)(=O)c1ccc2nc(COCc3nc4ccc(S(=O)(=O)N(C)C)cc4[nH]3)[nH]c2c1 | -4 | . | -5 | . | .
COC(=O)[C@]12C[C@H](CC(=O)NCc3ccc(C)o3)C(=O)N(Cc3ccc4c(c3)OCO4)C1=C[C@H](C(C)(C)C)O[C@@H]2C | -3 | . | 2 | . | .
Oc1cccc(-c2nc3ccccc3s2)c1 | -4 | -3 | 2 | -1 | 14
Oc1ccccc1/C=N/NC(=S)NC1CC2CCC1C2 (stereo unspecified) | 10 | -3 | 4 | -3 | -23

Screening data (PubChem)
